One block for each compound: values may come before it. Ends that are not written are not given here.
Columns and labels:
[1] = In vivo plasma concentration and bio-distribution of PTX; parameters: species or system BALB/c mice; conditions: mice, HPLC
In short: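 Female BALB/c mice (4–6 weeks, 18–22 g) carried subcutaneous HeLa xenografts (5×10^6 cells) grown to ~50 mm3. Filtered formulations (100 μL) were dosed daily via tail vein for 2 weeks. Blood and organs (lung, liver, kidney, heart, spleen) were saline-washed, weighed and stored at −20°C. Plasma and homogenates were methanol-precipitated and spun at 12,000 rpm for 10 min; PTX was quantified by C18 HPLC at 227 nm.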

HeLa cells [2] = conditions: after 20 hours of incubation with 1 μM (0.854 μg/mL) PTX; cited from earlier work
HeLa cells [3] = experiment: Cytotoxicity of CPP; assay type: cell-based, Human; conditions: MTT, 3 and 24 hours incubation, up to 1,000 μM
In short: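 HeLa cells seeded at 5×10^3/well and grown 24 h. Exposed to peptide at 50–1,000 μM for 3 h, washed twice with PBS, then given fresh medium for 24 h. A parallel arm used 100 and 1,000 μM for 24 h. Viability by MTT (3 h, DMSO solubilisation, OD492), expressed as percent of untreated cells.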

[4] = system: L292 cells, HCT cells, A594 cells, Hep-G2 cells, and HSC cells; experiment: Cytotoxicity of Rq and Rq/PTX on other cell types; assay type: cell-based; conditions: 24 hours incubation with 1,000 μM Rq; Figure S2
HeLa cells [5] = experiment: Cellular uptake and distribution by fluorescence / confocal microscopy; assay type: cell-based, Human; conditions: 10 and 100 μM, 30 minutes, 37°C, serum-free medium
In short: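 HeLa cells (4×10^4) on coverslips, 24 h, then FITC-labelled peptide or FITC alone at 10 or 100 μM in serum-free medium, 37°C for 30 min. Washed twice in PBS with heparin to strip surface-bound peptide, fixed in 4% PFA. For widefield imaging, nuclei were DAPI-stained; for intracellular distribution, cells were imaged by confocal microscopy immediately after fixation.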

PTX level in tissues (organs) ([1]; after 2 weeks of daily tail vein treatment, tissue homogenate): accumulated in liver, kidney, and heart | drop in the PTX concentration in plasma ([1]; tail vein injection, 30 minutes versus 24 hours after injection): sharply decreased
Compound: CC(=O)O[C@H]1C(=O)[C@@]2(C)[C@H]([C@H](OC(=O)c3ccccc3)[C@]3(O)C[C@H](OC(=O)[C@H](O)[C@@H](NC(=O)c4ccccc4)c4ccccc4)C(C)=C1C3(C)C)[C@]1(OC(C)=O)CO[C@@H]1C[C@@H]2O [PTX, paclitaxel]
intracellular PTX concentration (HeLa cells [2]): 0.206 mg/mL

Compound: RRRRQWWQW [Rq]
cell viability after incubation with Rq (HeLa cells [3]): Nearly all the cells were viable | cell viability of other cell types after incubation with Rq [4]: no significant decrease in the cell viability

Compound: fluorescein isothiocyanate [FITC]
green fluorescence in cells (fluorescence microscopy) (HeLa cells [5]): no fluorescence was observed
